Test results as given in paper PMC8520056 (Asian Journal of Pharmaceutical Sciences, 2021).
Values after ≈ are worked out from the molar mass of the structure shown. Values belong to the molecule of their own block, whether it stands above or below them.

What was measured:
[1] = Saturated solubility of AG-CDs binary formulations; assay type: physicochemical; settings: distilled water
Outline: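 Binary complexes were made by grinding. γ-CD was dissolved in distilled water, compound added at 1:1 or 1:2 molar ratio, and the mix ground 2 h to a paste. The paste was dried at 50 °C under vacuum, pulverised and passed through an 80-mesh sieve.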

[2] = cited from earlier work
[3] = In vivo pharmacokinetic study after oral administration; parameters: species or system Sprague-Dawley rats; settings: male, Sprague-Dawley, rat, plasma, 40 mg/kg
[4] = Transwell transport study in MDCK-MDR1 monolayer; assay type: in vitro ADME, canine; settings: dog
Outline: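 MDCK-MDR1 cells were seeded at 5 × 10^5 cells/well on 0.4 µm polycarbonate inserts and cultured 7 d; medium was changed every other day, then daily after day 4. Only monolayers with TEER above 140 ohms were used. Monolayers were equilibrated 30 min in HBSS at 37 °C. […] Receiver samples were taken at 15–120 min for HPLC. Papp = (ΔR/Δt)/(S·C0), with S 4.71 cm2; the efflux ratio was calculated from Papp.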

[5] = Dissolution study; assay type: physicochemical; settings: different pH media, 150 mg AG in 1000 ml, 75 rpm, 37 °C, up to 60 min
Outline: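 USP-type paddle method (Ch.P 2015 Apparatus II) at 75 rpm and 37 ± 0.5 °C. Medium was 1000 ml of distilled water, 0.1 mol/l HCl, pH 6.8 phosphate buffer or 1% SDS. Pure compound or formulations were added at 150 mg compound-equivalent. Aliquots were drawn at 5, 10, 15, 20, 30, 45 and 60 min and replaced with fresh medium. Samples were filtered through 0.45 µm and assayed by HPLC.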

[6] = Physiologically based absorption modeling; parameters: species or system rat
[7] = test system: MDCK-MDR1 cells; assay: Cellular uptake of AG with P-gp inhibitors; assay type: cell-based, canine; settings: 100 µM AG, 200 µM γ-CD, 1% P-gp inhibitor, 37 °C, 90 min
Outline: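 MDCK-MDR1 cells were grown in DMEM with 10% heat-inactivated FBS and 1% penicillin/streptomycin at 37 °C, 5% CO2. Cells were seeded at 5 × 10^5 cells/well and left to adhere overnight. At 80% confluence they were exposed for 90 min at 37 °C to 100 µM test compound, with or without 200 µM γ-CD plus 1% Tween 80, TPGS, P407 or Cremophor EL. Cells were washed three times in ice-cold PBS, lysed in 1% Triton X-100, and intracellular compound was measured by HPLC. […] Triplicates, mean ± SD.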

[8] = three-compartment model fitted to 5 mg/kg i.v. data of ref 35

solubility [1]: 74.6 µg/mL (≈ 213 µM)
AUC(0-inf) [3]: 426 ± 76.8 ng·h/mL
AUC(0-t) [3]: 351 ± 56.5 ng·h/mL
Cmax [3]: 57.8 ± 14.8 ng/mL
Tmax [3]: 1.33 ± 0.52 h
half-life [3]: 9.72 ± 1.38 h
k el [3]: 2e-05 s⁻¹
Papp A→B at 120 min, 20 µM [4]: 0.47 ± 0.04 ×10⁻⁶ cm/s
Papp B→A at 120 min, 20 µM [4]: 4.9 ± 0.05 ×10⁻⁶ cm/s
efflux ratio at 120 min, 20 µM [4]: 10.4
AG released (dissolution) [5]: 17%
Dissolution rate (constant) ([6]; fitted to dissolution test result, pH 6.8 PBS): 148 µL/min/mg
Central (compartment volume) [6, 8]: 1460 mL
K10 [6, 8]: 0.7518 h⁻¹
K12 [6, 8]: 1.29 h⁻¹
K13 [6, 8]: 4.5125 h⁻¹
K21 [6, 8]: 0.27 h⁻¹
K31 [6, 8]: 7.0938 h⁻¹
Periperal_2 (compartment volume) [6, 8]: 1000 mL
Peripheral_1 (compartment volume) [6, 8]: 6000 mL
Molecule: C=C1CC[C@@H]2[C@](C)(CO)[C@H](O)CC[C@@]2(C)[C@@H]1C/C=C1/C(=O)OC[C@H]1O [AG, Andrographolide]
Unbound fraction (plasma) [2]: 0.35

Molecule: D-α-Tocopherol polyethylene glycol succinate [TPGS]
Cellular uptake of AG [7]: 1.04 nmol/mg protein
